Screening data from PubChem.
UPR CHOP act – apoptotic UPR (CHOP) activation | CHO-CHOP luciferase reporter, luminescence; percent of tunicamycin response over DMSO baseline | activation, % at 10 µM | actives 0.34% (n = 330,000) | AID 449763;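 active means at 10 µM dose, activation of 40% or more, normalized to positive control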
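assay system = CHO CHOP reporter cells | amount = 500 CHO-CHOP cells per well | buffer or medium = F12 with 10% FBS | incubation = 16-18 h cell attachment, then 6 h compound exposure, 37 °C | detection = luminescence read with Steady-Glo | read-out = percent activation relative to tunicamycin control | controls = tunicamycin high control, DMSO low control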
UPR XBP1 act – activators of adaptive arm of unfolded protein response (XBP1) | CHO-XBP1 luciferase reporter, IRE1-XBP1 UPR activation, luminescence; percent of tunicamycin response, DMSO as zero | activation, % at 20 µM | actives 0.33% (n = 330,000) | AID 463104;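 active means versus positive control, 20 µM dose yields 30% or more activation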
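Material: CHO cell line with stable XBP1 luciferase reporter; schedule: 16-18 h cell attachment at 37 °C, then 6 h compound exposure; signal: glow luminescence from Steady-Glo reagent; medium: serum-containing F12 medium, 10% FBS; benchmarks: tunicamycin 10 µg/mL and vehicle-only wells; read-out: percent activation relative to tunicamycin reference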
CHOP inh – inhibitors of CHOP induction in ER stress response; CHO-K1 CHOP-promoter luciferase, tunicamycin-induced, 15-18 h; inhibition, % at 10 µM; actives 3.8% (n = 220,000); AID 2732;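 active means compounds that reduced the stress-induced luciferase reporter signal by more than about 70% of percent inhibition, limit read from the data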
A1 inh – inhibitors of the anti-apoptotic protein A1, read as caspase activation; MEF A1-2A-BIM cells, Caspase-Glo 3/7 luminescence, 3 h; percent of clofoctol response, vehicle zero; caspase activation, % (test concentration not listed); actives 0.066% (n = 330,000); AID 2462;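 active means over half of replicate activation scores above 10%, or exactly half above 10 with the replicate mean above 10; inconclusive means replicate mean below 10 yet half the replicates above 10; inactive means over half of replicates below 10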
Large screens that a line does not name were inactive. This excerpt belongs to a sample that is enriched for hits.

Cc1ccc(-c2nc(-c3ccncc3)no2)cc1	none (no result: UPR CHOP act, UPR XBP1 act, CHOP inh)
Cc1cc(NC(=O)CSc2nc3c(cc2C#N)CCC3)no1	none (no result: CHOP inh)
CCN(C[C@H]1N[C@@](CC)(C(=O)OC)[C@H]2C(=O)N(C)C(=O)[C@@H]12)S(=O)(=O)c1ccc(OC(F)(F)F)cc1	none (no result: CHOP inh)
CCOc1ccc(Cc2nnc(SCC(=O)Nc3c(C)cccc3C)[nH]c2=O)cc1	none (no result: CHOP inh)
Cc1ccc(S(=O)(=O)Nc2cc(=O)[nH]c(SCc3ccc(Cl)cc3)n2)cc1	CHOP inh 85.5 (no result: UPR CHOP act, UPR XBP1 act)
O=C1CN(C(=O)Cn2ncc(Cl)c(Cl)c2=O)c2ccccc2N1	CHOP inh 92 (no result: UPR CHOP act, UPR XBP1 act, A1 inh)
O=C(N/N=C/c1ccc(OC(=O)c2ccccc2)cc1)c1ccc(CN2CCOCC2)cc1	CHOP inh 71.3
Cc1ccc([C@@H]2CC=C(C(=O)O)[C@H](c3cccc(F)c3)N2S(=O)(=O)c2ccccc2C)cc1	none (no result: CHOP inh)
CC(Cl)C(=O)Nc1c2c(nn1-c1ccccc1)CSC2 (stereo not drawn)	none (no result: CHOP inh)
Cc1ccc2nc(SCC(=O)N3c4ccccc4CC3C)c(C)cc2c1 (stereo not drawn)	CHOP inh 77.8
Cn1c(N2CCN(C(c3ccccc3)c3ccccc3)CC2)nc2ccccc21	none (no result: CHOP inh)
COc1ccc(C(C[N+](=O)[O-])c2c(-c3ccccc3)cc3ccccn23)cc1 (stereo not drawn)	none
Cc1cc(Br)c(OCc2ccc(C(=O)N/N=C/c3ccc[nH]3)cc2)c(Br)c1	UPR CHOP act 41.4, UPR XBP1 act 98.8 (no result: CHOP inh)
O=c1cc(NS(=O)(=O)c2ccccc2)nc(SCc2c(Cl)cccc2Cl)[nH]1	CHOP inh 79.6
Cc1ccc(-c2nnn(CC(=O)N(CC3CCCO3)C(C(=O)NC3CCCC3)c3ccc(O)cc3)n2)o1 (stereo not drawn)	none
CC(C)n1c(SCCCc2ccccc2)nc2c1c(=O)[nH]c(=O)n2C	CHOP inh 97.0 (no result: UPR CHOP act, UPR XBP1 act, A1 inh)
COc1ccc(S(=O)(=O)Nc2ccc(F)c(F)c2)cc1Cl	none
CC(C)(C)NC(=O)CN(Cc1ccccc1)S(=O)(=O)c1ccccc1	none (no result: CHOP inh)
O=C(N/N=C/c1ccc(Cl)cc1Cl)C1CCN(c2ncc(C(F)(F)F)cc2Cl)CC1	CHOP inh 96.0 (no result: UPR CHOP act, UPR XBP1 act, A1 inh)
COc1ccc(/C=C/C(=O)c2ccc(Cl)s2)cc1O	CHOP inh 85
CCOc1ccc(C2=C(C=C(C#N)C#N)C(c3ccccc3)c3ccccc3O2)cc1 (stereo not drawn)	none
Cc1ccc(S(=O)(=O)c2nc(Nc3nccs3)sc2Cl)cc1	CHOP inh 72.2
O=C(COc1ccc(Cl)c(Cl)c1)NN1C(=O)C2C(C1=O)C1C=CC2C12CC2 (stereo not drawn)	none
Cc1cc(C)nc(N2CCC(C(=O)Nc3ccc4c(c3)CCC4)CC2)n1	CHOP inh 82.3
O=C(COC(=O)c1ccccc1C(=O)c1ccc(Cl)c([N+](=O)[O-])c1)NC1CC1	CHOP inh 106.0
CCCC(=O)Nc1cc(Cl)ccc1C	none
Cc1ccc(COc2ccc(/C=N/NC(=O)c3nnn(-c4nonc4N)c3COc3ccc(F)cc3)cc2)cc1	CHOP inh 82
Cc1cc(NC(=O)CSc2nc(C(C)C)nc3sc4c(c23)CCCC4)no1	CHOP inh 76.7
Cc1c(CCOC(=O)CC23CC4CC(CC(C)(C4)C2)C3)sc[n+]1CC(=O)c1ccccc1	none
COc1ccc(OC)c(C(=O)CSc2nccc(-c3ccc(Br)cc3)n2)c1	CHOP inh 80
CCCC(=O)N=C1SC2CS(=O)(=O)CC2N1c1ccc(-c2nc3ccc(C)cc3s2)cc1 (stereo not drawn)	UPR XBP1 act 65, CHOP inh 77
COc1ccc(C2=C(c3ccc(OC)c(OC)c3)CN3CCCCC3C2)cc1 (stereo not drawn)	none (no result: CHOP inh)
COc1ccc2nc(NC(=O)Nc3cccc4ccccc34)sc2c1	CHOP inh 88
Cc1ccc(C2=NOC(=O)/C2=C\C=C\c2ccccc2)cc1	CHOP inh 90 (no result: UPR CHOP act, UPR XBP1 act, A1 inh)
Cc1nn(CC(O)CN2c3ccccc3Sc3ccccc32)c(C)c1Br (stereo not drawn)	CHOP inh 77
c1ccc(CSc2ncccn2)cc1	none
Cc1cc(NC(=O)c2cc(-c3ccccc3)on2)n(-c2ccccc2)n1	CHOP inh 76
Clc1ccc(-n2ncc3c(N4CCCCCC4)ncnc32)cc1	CHOP inh 83.9
COc1ccc(NC(=O)CSc2nnc(N)s2)cc1S(=O)(=O)N1CCCCC1	none (no result: CHOP inh)
CCC1CCCCN1S(=O)(=O)c1ccc(C(=O)N(CCCN(C)C)c2nc3cc4c(cc3s2)OCO4)cc1 (stereo not drawn)	none (no result: CHOP inh)
CCCCN(CCCC)C1=Nc2ccccc2N/C1=C(/C#N)C(=O)OCC	CHOP inh 72.1
CSc1ncc(CN2CCc3c([nH]c4ccccc34)C2c2cccc(C)n2)cn1 (stereo not drawn)	none
CC1Oc2ccccc2N(Cc2ccccc2Cl)C1=O (stereo not drawn)	CHOP inh 88.7
